In paper PMC9116722 (Cancer chemotherapy and pharmacology, 2022):
“Also recorded” adds a separate entry of the source.

Experiment: Adverse events
Format: in vivo, human
Procedure, shortened: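 Patients with germline BRCA-mutated cancers, or BRCA-wildtype TNBC or platinum-refractory ovarian cancer, took oral drug continuously twice daily in 28-day cycles. There were nine dose levels from 50 to 500 mg BID under 3+3 escalation, run separately per cohort after the first DLT. Toxicities were graded by CTCAE v4.0, with DLTs assessed during cycle 1.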

C[C@]1(c2nc3c(C(N)=O)cccc3[nH]2)CCCN1 [veliparib]
Any Grade 3 toxicity (BRCAmut, DL9 500/500 mg AM/PM): 1 (14) number of patients (%)
Any Grade 4 toxicity (BRCAmut, DL9 500/500 mg AM/PM): 1 (14) number of patients (%)
Appendicitis, Grade 3 (BRCAmut, DL9 500/500 mg AM/PM): 0 number of patients (%)
Aspartate aminotransferase increased, Grade 3 (BRCAmut, DL9 500/500 mg AM/PM): 0 number of patients (%)
Dehydration, Grade 3 (BRCAmut, DL9 500/500 mg AM/PM): 0 number of patients (%)
Dyspnea, Grade 4 (BRCAmut, DL9 500/500 mg AM/PM): 1 (14) number of patients (%)
Fatigue, Grade 3 (BRCAmut, DL9 500/500 mg AM/PM): 0 number of patients (%)
Headache, Grade 3 (BRCAmut, DL9 500/500 mg AM/PM): 0 number of patients (%)
Hypophosphatemia, Grade 3 (BRCAmut, DL9 500/500 mg AM/PM): 0 number of patients (%)
Lymphocyte count decreased, Grade 3 (BRCAmut, DL9 500/500 mg AM/PM): 1 (14) number of patients (%)
Lymphocyte count decreased, Grade 4 (BRCAmut, DL9 500/500 mg AM/PM): 0 number of patients (%)
Nausea, Grade 3 (BRCAmut, DL9 500/500 mg AM/PM): 0 number of patients (%)
Platelet count decreased, Grade 4 (BRCAmut, DL9 500/500 mg AM/PM): 1 (14) number of patients (%)
Thromboembolic event, Grade 3 (BRCAmut, DL9 500/500 mg AM/PM): 0 number of patients (%)
Thromboembolic event, Grade 4 (BRCAmut, DL9 500/500 mg AM/PM): 0 number of patients (%)
Urinary tract infection, Grade 3 (BRCAmut, DL9 500/500 mg AM/PM): 0 number of patients (%)
Abdominal pain, Grade 3 (BRCAmut, all dose levels): 2 (3) number of patients (%)
Alkaline phosphatase increased, Grade 3 (BRCAmut, all dose levels): 1 (1) number of patients (%)
Anemia, Grade 3 (BRCAmut, all dose levels): 1 (1) number of patients (%)
Anemia, Grade 4 (BRCAmut, all dose levels): 1 (1) number of patients (%)
Any Grade 3/4 toxicity (BRCAmut, all dose levels): 17 (24) number of patients (%)
Any Grade 3 toxicity (BRCAmut, all dose levels): 15 (21) number of patients (%)
Any Grade 4 toxicity (BRCAmut, all dose levels): 3 (4) number of patients (%)
Appendicitis, Grade 3 (BRCAmut, all dose levels): 1 (1) number of patients (%)
Aspartate aminotransferase increased, Grade 3 (BRCAmut, all dose levels): 1 (1) number of patients (%)
Dehydration, Grade 3 (BRCAmut, all dose levels): 1 (1) number of patients (%)
Dyspnea, Grade 4 (BRCAmut, all dose levels): 1 (1) number of patients (%)
Fatigue, Grade 3 (BRCAmut, all dose levels): 1 (1) number of patients (%)
Headache, Grade 3 (BRCAmut, all dose levels): 1 (1) number of patients (%)
Hypophosphatemia, Grade 3 (BRCAmut, all dose levels): 1 (1) number of patients (%)
Lymphocyte count decreased, Grade 3 (BRCAmut, all dose levels): 9 (13) number of patients (%)
Lymphocyte count decreased, Grade 4 (BRCAmut, all dose levels): 1 (1) number of patients (%)
Nausea, Grade 3 (BRCAmut, all dose levels): 2 (3) number of patients (%)
Platelet count decreased, Grade 4 (BRCAmut, all dose levels): 1 (1) number of patients (%)
Thromboembolic event, Grade 3 (BRCAmut, all dose levels): 2 (3) number of patients (%)
Thromboembolic event, Grade 4 (BRCAmut, all dose levels): 1 (1) number of patients (%)
Urinary tract infection, Grade 3 (BRCAmut, all dose levels): 1 (1) number of patients (%)
grade 3/4 decreased lymphocyte count (BRCAwt group): 18%
incidence of grade 3/4 toxicity (BRCAwt group): 29%
Any Grade 3 toxicity (BRCAwt, DL1 50/50 mg AM/PM): 0 number of patients (%)
Basilic vein thrombosis, Grade 3 (BRCAwt, DL1 50/50 mg AM/PM): 0 number of patients (%)
Dyspnea, Grade 3 (BRCAwt, DL1 50/50 mg AM/PM): 0 number of patients (%)
Fatigue, Grade 3 (BRCAwt, DL1 50/50 mg AM/PM): 0 number of patients (%)
Hypophosphatemia, Grade 3 (BRCAwt, DL1 50/50 mg AM/PM): 0 number of patients (%)
Lymphocyte count decreased, Grade 3 (BRCAwt, DL1 50/50 mg AM/PM): 0 number of patients (%)
Any Grade 3 toxicity (BRCAwt, DL2 100/50 mg AM/PM): 1 (33) number of patients (%)
Basilic vein thrombosis, Grade 3 (BRCAwt, DL2 100/50 mg AM/PM): 0 number of patients (%)
Dyspnea, Grade 3 (BRCAwt, DL2 100/50 mg AM/PM): 0 number of patients (%)
Fatigue, Grade 3 (BRCAwt, DL2 100/50 mg AM/PM): 0 number of patients (%)
Hypophosphatemia, Grade 3 (BRCAwt, DL2 100/50 mg AM/PM): 0 number of patients (%)
Lymphocyte count decreased, Grade 3 (BRCAwt, DL2 100/50 mg AM/PM): 1 (33) number of patients (%)
Any Grade 3 toxicity (BRCAwt, DL3 100/100 mg AM/PM): 0 number of patients (%)
Basilic vein thrombosis, Grade 3 (BRCAwt, DL3 100/100 mg AM/PM): 0 number of patients (%)
Dyspnea, Grade 3 (BRCAwt, DL3 100/100 mg AM/PM): 0 number of patients (%)
Fatigue, Grade 3 (BRCAwt, DL3 100/100 mg AM/PM): 0 number of patients (%)
Hypophosphatemia, Grade 3 (BRCAwt, DL3 100/100 mg AM/PM): 0 number of patients (%)
Lymphocyte count decreased, Grade 3 (BRCAwt, DL3 100/100 mg AM/PM): 0 number of patients (%)
Any Grade 3 toxicity (BRCAwt, DL6 200/200 mg AM/PM): 2 (67) number of patients (%)
Basilic vein thrombosis, Grade 3 (BRCAwt, DL6 200/200 mg AM/PM): 1 (33) number of patients (%)
Dyspnea, Grade 3 (BRCAwt, DL6 200/200 mg AM/PM): 0 number of patients (%)
Fatigue, Grade 3 (BRCAwt, DL6 200/200 mg AM/PM): 0 number of patients (%)
Hypophosphatemia, Grade 3 (BRCAwt, DL6 200/200 mg AM/PM): 0 number of patients (%)
Lymphocyte count decreased, Grade 3 (BRCAwt, DL6 200/200 mg AM/PM): 1 (33) number of patients (%)
Any Grade 3 toxicity (BRCAwt, DL7 300/300 mg AM/PM): 0 number of patients (%)
Basilic vein thrombosis, Grade 3 (BRCAwt, DL7 300/300 mg AM/PM): 0 number of patients (%)
Dyspnea, Grade 3 (BRCAwt, DL7 300/300 mg AM/PM): 0 number of patients (%)
Fatigue, Grade 3 (BRCAwt, DL7 300/300 mg AM/PM): 0 number of patients (%)
Hypophosphatemia, Grade 3 (BRCAwt, DL7 300/300 mg AM/PM): 0 number of patients (%)
Lymphocyte count decreased, Grade 3 (BRCAwt, DL7 300/300 mg AM/PM): 0 number of patients (%)
Any Grade 3 toxicity (BRCAwt, DL8 400/400 mg AM/PM): 3 (43) number of patients (%)
Basilic vein thrombosis, Grade 3 (BRCAwt, DL8 400/400 mg AM/PM): 0 number of patients (%)
Dyspnea, Grade 3 (BRCAwt, DL8 400/400 mg AM/PM): 1 (14) number of patients (%)
Fatigue, Grade 3 (BRCAwt, DL8 400/400 mg AM/PM): 1 (14) number of patients (%)
Hypophosphatemia, Grade 3 (BRCAwt, DL8 400/400 mg AM/PM): 1 (14) number of patients (%)
Lymphocyte count decreased, Grade 3 (BRCAwt, DL8 400/400 mg AM/PM): 1 (14) number of patients (%)
Any Grade 3 toxicity (BRCAwt, all dose levels): 8 (29) number of patients (%)
Basilic vein thrombosis, Grade 3 (BRCAwt, all dose levels): 1 (4) number of patients (%)
Dyspnea, Grade 3 (BRCAwt, all dose levels): 1 (4) number of patients (%)
Fatigue, Grade 3 (BRCAwt, all dose levels): 1 (4) number of patients (%)
Hypophosphatemia, Grade 3 (BRCAwt, all dose levels): 1 (4) number of patients (%)
Lymphocyte count decreased, Grade 3 (BRCAwt, all dose levels): 5 (18) number of patients (%)
patients who came off study after non-dose limiting nausea (DL7-DL9): 6 patients
all-grade decreased lymphocyte count (lymphopenia) (all patients): 38%
all-grade nausea (all patients): 65%
grade 3/4 lymphopenia (all patients): 15%
grade 3 or 4 anemia (all patients): 6%
overall tolerability (continuous single-agent): safe and tolerable; also recorded: well-tolerated
